Results pooled from the literature.
Compare with care: the assays were run in different laboratories.
Target: Tyrosine-protein kinase Fgr (FGR, Homo sapiens, UniProt P09769)

`Cc1ccc(NC(=O)c2ccc(CN3CCN(C)CC3)cc2)cc1Nc1nc(-c2cccnc2)cs1` gave a remaining signal of 43.6% (cell-free assay; 0.5 µM).
`O=C(N1CCS(=O)(=O)CC1)N1C[C@H](c2ccc(OC(F)(F)F)cc2)C[C@H](c2nc(C3CC3)no2)C1` has a remaining binding of 100% (cell-free assay; competition with immobilised ligand; 1 µM).
`Cn1c2c(c3ccc(Cl)c(Cl)c31)C(C#N)C1(CCCC1)NC2=O` (stereo not shown) gave a ΔTm of -0.2 °C (thermal stability; DSF; 10 µM).
With `Cc1ccc(Nc2nccc(N(C)c3ccc4c(C)n(C)nc4c3)n2)cc1S(N)(=O)=O` the remaining signal was 35.8% (cell-free assay; 0.5 µM).
`CNC(=O)c1cc(Oc2ccc(NC(=O)Nc3ccc(Cl)c(C(F)(F)F)c3)cc2)ccn1` has an inhibition of 10% (enzyme activity; inhibitor; 0.3 µM).
With `COc1cc(-c2cn(C3CCc4c(F)cccc4N(CC(F)(F)F)C3=O)nn2)ccc1-n1cnc(C)c1` (stereo not shown) the remaining binding was 100% (cell-free assay; competition with immobilised ligand; 1 µM).
With `O=C(Nc1cnn(-c2csc(C(=O)NC3COC3)c2)c1)Nc1ccccc1Cl` the remaining activity was 90% (enzyme activity; inhibitor; 5 µM).
The remaining binding of `O=C1CCc2cc(Nc3cc(OC4CCOCC4)c([N+](=O)[O-])cc3Cl)ccc2N1` is reported as 100% (cell-free assay; competition with immobilised ligand; 1 µM).
`CCCOc1ccc(OC)c(F)c1C(=O)c1ccc(C(=O)N[C@@H]2CNC[C@H]2NC(=O)c2ccc3[nH]ncc3c2)cc1` gave a remaining activity of 65% (enzyme activity; inhibitor; 10 µM).
With `Cc1cc(NC(=O)c2cccc3cc(-c4cccc5[nH]nc(N)c45)ccc23)ccc1F` the activity vs control was 110% (enzyme activity; inhibitor; 0.1 µM).
`CC(C)(C)c1nc2c(s1)c1nc(N)ncc1c1ccc(NS(=O)(=O)c3c(F)cccc3F)c(F)c12` has a remaining activity of 91% (enzyme activity; inhibitor; radiometric; 1 µM).
`O=C(Nc1cccnn1)N1CCC(=Cc2cccc(Oc3ccc(C(F)(F)F)cn3)c2)CC1` has a remaining binding of 63% (cell-free assay; competition with immobilised ligand; 1 µM).
`N#CCCc1ccc2c(c1)-c1[nH]c3ccc([N+](=O)[O-])cc3c1CC(=O)N2` has a remaining signal of 31% (cell-free assay; 0.5 µM).
For `Cc1ccc(C(=O)Nc2ccc(CN3CCN(C)CC3)c(C(F)(F)F)c2)cc1C#Cc1cnc2cccnn12`, the remaining activity was 10% (enzyme activity; 23.5 nM).
With `CNC(=O)c1ccc(Nc2ncc(C(F)(F)F)c(NCc3nccnc3N(C)S(C)(=O)=O)n2)cc1` the remaining binding was 81% (cell-free assay; competition with immobilised ligand; 0.1 µM).
`CN(c1nccc(-c2cnn3ncccc23)n1)C1CC1` has a remaining signal of 100% (cell-free assay; 1 µM).
`CN(C)C(=O)Cn1cc(-c2nc(C3(c4ccc(-c5cnc(N)nc5)cc4)CC3)no2)cn1` gave a remaining binding of 100% (cell-free assay; competition with immobilised ligand; 1 µM).
For `CNC(=O)c1cc2c(Oc3ccc(NC(=O)C4(C(=O)Nc5ccc(F)cc5)CC4)cc3)ccnc2cc1OC`, the inhibition was 79% (enzyme activity; inhibitor; radiometric; 1 µM).
With `CC(C)CC(=O)N1CCc2nc(-c3ccc(Br)cc3)nc(N(C)Cc3ccccc3)c2C1` the remaining binding was 99% (cell-free assay; competition with immobilised ligand; 0.1 µM).
With `CCN(CC)CCNC(=O)c1c(C)[nH]c(/C=C2\C(=O)Nc3ccc(F)cc32)c1C` the inhibition was 97% (enzyme activity; inhibitor; 10 µM).
For `Cn1c2c(c3ccc(Cl)c(Cl)c31)C(C#N)C1(CCNCC1)NC2=O` (racemic), the ΔTm was 0.1 °C (thermal stability; DSF; 10 µM).
The activity vs control of `Cc1ccc(C(=O)NCc2ccsc2)cc1C#Cc1cn(C(C)C)c2ncnc(N)c12` is reported as 2% (enzyme activity; inhibitor; 1 µM).
The ΔTm of `Cn1c2c(Cl)c(Cl)ccc2c2cc(N)[nH]c(=O)c21` is reported as 0 °C (thermal stability; DSF; 10 µM).
With `COc1cc2ncnc(Nc3ccc(Oc4ccccc4)cc3C)c2cc1OC` the inhibition was 98% (enzyme activity; inhibitor; 1 µM).
For `CC1(C)NC(=O)c2[nH]c3c(Cl)c(Cl)ccc3c2C1C#N` (stereo not shown), the ΔTm was 0.2 °C (thermal stability; DSF; 10 µM).
For `O=S(=O)(NC1CCC(c2cc(F)ccc2F)(S(=O)(=O)c2ccc(Cl)cc2)CC1)C(F)(F)F` (stereo not shown), the remaining binding was 99% (cell-free assay; competition with immobilised ligand; 1 µM).
For `CC(C)(O)[C@H]1CC[C@H](Nc2ccc3ncc(-c4cccc(C(F)(F)F)c4)n3n2)CC1`, the remaining activity was 36.8% (enzyme activity; inhibitor; 1 µM).
The ΔTm of `Cn1c2c(c3ccc(Cl)c(Cl)c31)C(C#N)C1(CCOCC1)NC2=O` (stereo not shown) is reported as 0 °C (thermal stability; DSF; 10 µM).
